Experimental data published in the array DNA melting data of Ke et al. (doi:10.1101/2024.01.08.574731).

Tests used:
[1] = folding enthalpy; higher = less favourable; fluorescence melt of hairpins on a sequencing array, two-state fit; conditions: sodium 0.088 M
How it was run: (§1)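 With Cy3 and quencher oligos annealed, library hairpins on a sequenced MiSeq flow cell were imaged for Cy3 fluorescence in 50 mM Na-HEPES pH 8.0, 25 mM NaCl, in 2.5 °C steps up to 60 °C. Melting temperature and folding enthalpy were derived from bootstrapped two-state fits of signals normalised to pre-quench Cy3 and to control constructs. Four replicates were combined by inverse variance, with fitted temperatures raised by 9.35 °C to match UV melts.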

[2] = melting temperature; fluorescence melt of hairpins on a sequencing array, two-state fit, raised by 9.35 °C to match UV melts; conditions: sodium 0.088 M
How it was run: as §1

Sequence | folding enthalpy [1] | Tm [2]
GCTAAGCGAAAGCCAAGC (((..((....))..))) | -20.3 kcal/mol | 38 °C
GCTAAGCGAAAGCGCAGC (((..((....))..))) | -30.2 kcal/mol | 66.5 °C
GCTAAGCGAAAGCTACGC ((..(((....)))..)) | -13.2 kcal/mol | 39.2 °C
GCTAAGGAAACTTAGC ((((((....)))))) | -24.6 kcal/mol | 52 °C
GCTAAGGCGAAAGCCAGC (((..(((....)))))) | -16 kcal/mol | 48.6 °C
GCTACACGAAAGTGGAGC (((.(((....))).))) | -43.5 kcal/mol | 67 °C
GCTACAGGAAACCGTAGC (((((.(....).))))) | -31.6 kcal/mol | 47.7 °C
GCTACAGGAAACTATAGC ((((.((....)).)))) | -12.1 kcal/mol | 31.7 °C
GCTACCGAAAGGTAAGC ((((((....))).))) | -35 kcal/mol | 53.2 °C
GCTACCGAAAGGTGAGC ((((((....))).))) | -23.3 kcal/mol | 51 °C
GCTACCGAAAGGTGGAGC ((((((....)))..))) | -15.3 kcal/mol | 41.3 °C
GCTACCGAAAGGTGTAGC ((((((....)))..))) | -21.7 kcal/mol | 47.1 °C
GCTACCGGAAACGATAGC ((((.((....)).)))) | -31.6 kcal/mol | 43.7 °C
GCTACGCCGAAAGGCAGC (((..(((....)))))) | -11.9 kcal/mol | 42.3 °C
GCTACGCGAAAGCACAGC (((..((....))..))) | -21.2 kcal/mol | 46.5 °C
GCTACGCGAAAGCGTCGC ((.((((....)))).)) | -19.3 kcal/mol | 57.7 °C
GCTACGCGAAAGCGTTGC ((.((((....)))).)) | -27.2 kcal/mol | 65 °C
GCTACGGGAAACCGTAGC (((((((....))))))) | -38.1 kcal/mol | 68.8 °C
GCTACGGGAAACTGTAGC (((((.(....).))))) | -48.3 kcal/mol | 52.1 °C
GCTACGGGAAACTGTGGC ((.((.(....).)).)) | -30.7 kcal/mol | 41.1 °C
GCTACTACGAAAGTAAGC (((..(((....)))))) | -13.6 kcal/mol | 29.5 °C
GCTAGAGAAATCTAGC ((((((....)))))) | -30.4 kcal/mol | 50.3 °C
GCTAGAGGAAACTCTGGC ((.((((....)))).)) | -37.9 kcal/mol | 48 °C
GCTAGCACGAAAGTGAGC (((..(((....)))))) | -17.4 kcal/mol | 35.1 °C

Sequence | folding enthalpy [1] | Tm [2]
GCTAGCCCGAAAGGGAGC (((..(((....)))))) | -14.3 kcal/mol | 37.8 °C
GCTAGCGAAAGCTCTAGC ((((((....)))..))) | -15.3 kcal/mol | 38.5 °C
GCTAGCGAAAGCTGCAGC ((((((....)))..))) | -13.2 kcal/mol | 46 °C
GCTAGCGAAAGCTTCAGC ((((((....)))..))) | -10.9 kcal/mol | 39.1 °C
GCTAGCGAAAGCTTTAGC ((((((....)))..))) | -14 kcal/mol | 40.5 °C
GCTAGCGCGAAAGCGAGC (((..(((....)))))) | -12.9 kcal/mol | 44.9 °C
GCTAGCGGAAACGCCAGC (((.(((....))).))) | -23.6 kcal/mol | 48.4 °C
GCTAGCGGAAACGCTAAC (.(((((....))))).) | -12.7 kcal/mol | 40 °C
GCTAGGCGAAAGCATTGC ((.(.((....)).).)) | -19.2 kcal/mol | 42.1 °C
GCTAGGCGAAAGCCAGGC ((..(((....)))..)) | -16.8 kcal/mol | 54.9 °C
GCTAGGCGAAAGCCCAGC (((.(((....))).))) | -23.7 kcal/mol | 50.7 °C
GCTAGGCGAAAGCGCAGC (((..((....))..))) | -15.8 kcal/mol | 39.6 °C
GCTAGGCGAAAGCGTAGC ((((.((....)).)))) | -33 kcal/mol | 62.8 °C
GCTAGGCGAAAGCTCAGC (((..((....))..))) | -19.6 kcal/mol | 42.9 °C
GCTAGGGCGAAAGCCAGC (((..(((....)))))) | -15 kcal/mol | 48 °C
GCTAGGGGAAACCCCAGC (((.(((....))).))) | -29.8 kcal/mol | 49.1 °C
GCTAGTCCGAAAGGAAGC (((..(((....)))))) | -16.1 kcal/mol | 30 °C
GCTAGTCGAAAGACAAGC (((.(((....))).))) | -34.7 kcal/mol | 51.8 °C
GCTAGTGGAAACATTGGC ((.(.((....)).).)) | -10.7 kcal/mol | 28.2 °C
GCTATAGGAAACCATAGC (((((.(....).))))) | -29.8 kcal/mol | 35.6 °C
GCTATCCGAAAGGAAGC (((.(((....)))))) | -23.2 kcal/mol | 46 °C
GCTATCGAAAGATAAAGC ((((((....)))..))) | -23.9 kcal/mol | 33.6 °C
GCTATCGAAAGATTTAGC ((((((....)))..))) | -19.9 kcal/mol | 32.7 °C
